Tests used:
HepG2 cells = assay: Flow cytometry analysis of the cell cycle of HepG2; format: cell-based; settings: HepG2, 24 h, around IC50 concentration
How it was run: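 HepG2 cells (ca. 1 × 10^6) were seeded 24 h, then exposed to test compound for 24 h. Cells were harvested with 0.25% trypsin, spun 5 min at 1500 rpm, washed twice in PBS and fixed in 70% ethanol for 4 h at −20 °C. They were taken up in cold PBS with RNase A, stained with propidium iodide for 1 h in the dark and analysed by flow cytometry.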

[1] = test system: Liver (HepG2) cancer cell line; assay: IC50 by MTT assay, HepG2; format: cell-based; settings: HepG2, 48 h
How it was run: (§1)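 Cells were grown in DMEM at 37 °C, 5% CO2, 95% humidity, trypsinised and counted by trypan blue/hemocytometer. 10^4 cells per well were incubated 24 h, then test compound (3.5, 7, 14, 28, 56 μM; four replicates each) was added at ~70% confluence for 48 h. MTT (0.5 mg/mL) ran 4 h, then DMSO 15 min at room temperature, read at 595 nm. IC50 came from viability vs concentration curves.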

[2] = test system: breast (MCF-7) cancer cell line; assay: IC50 by MTT assay, MCF-7; format: cell-based; settings: MCF-7, 48 h
How it was run: as §1

ct-DNA [3] = settings: cited from earlier work
ct-DNA [4] = settings: cited from earlier work; remark: listed apart in the source

With N.N.[Cl][Pt][Cl] [Cisplatin] the “cell population in the G1/G0, S and G2/M phases vs control” value (HepG2 cells) was “decreases”, the “cell population in the sub-G phase” value (HepG2 cells; control ca. 1%) was 47.3% and the IC50 [1] was 19.7 ± 1.53 µM. For the same compound, the IC50 [2] was 18.4 ± 2.72 µM.

In the case of [Cl-].[Pt+2].c1ccc(-c2cccc(-c3ccccn3)n2)nc1 [Pt(terpy)Cl], the DNA binding mode (ct-DNA [3]) is listed as “shifts gradually from the intercalation mode to the covalent binding mode”.

For CC[n+]1c(-c2ccccc2)c2cc(N)ccc2c2ccc(N)cc21 [ethidium bromide], the “binding constant (KEB) of ethidium bromide to DNA” value (ct-DNA [4]) is listed as 1 × 10^5.

Reference: PMC10028500 (RSC Advances, 2023)
